Experimental findings from ChEMBL document CHEMBL2157942, “ortho-Quinone tanshinones directly inhibit telomerase through an oxidative mechanism mediated by hydrogen peroxide” (Bioorg Med Chem Lett, 2011) are described below.

The target of data set [1] is T1, Telomerase reverse transcriptase (Homo sapiens, UniProt O14746). In words: Inhibition of human recombinant telomerase activity in rabbit reticulocytes at 50 uM after 90 mins by telomerase assemblage gel electrophoresis. Format: cell-based. A digest of the protocol:
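Assembly format: hTERT translated in rabbit reticulocyte lysate was incubated 1.5 h with in vitro transcribed hTER in the presence of inhibitor. Activity was then read by direct primer extension, with products resolved by gel electrophoresis and imaged by phosphorimaging. Products were normalized to a 100 nt 32P-labeled oligonucleotide loading control, and percent activity was calculated against a DMSO carrier control.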

Data set [2] has as its target T1, Telomerase reverse transcriptase. In words: Inhibition of human recombinant telomerase activity in rabbit reticulocytes after 90 mins by telomerase assemblage gel electrophoresis. The data set is classed as cell-based. In outline:
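hTERT translated in rabbit reticulocyte lysate, then incubated 1.5 h with in vitro transcribed hTER in the presence of inhibitor (DMSO carrier). Activity was read by direct primer extension, with products resolved on gel and phosphorimaged. Signal was normalized to a 100 nt 32P-labeled DNA loading control, and percent activity was taken versus the DMSO-only control.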

For data set [3] the target is unchanged. In words: Inhibition of pre-assembled human recombinant telomerase activity in rabbit reticulocytes after 90 mins by gel electrophoresis method based direct primer extension assay. Format: cell-based. In outline:
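Telomerase was first reconstituted in rabbit reticulocyte lysate from hTERT and hTER, then assayed post-assembly by direct primer extension with inhibitor present. Products were gel-resolved, phosphorimaged and normalized to a 32P-labeled 100 nt oligonucleotide loading control. Percent activity was taken relative to the DMSO carrier control.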

Data set [4] shares this target. Particulars: 50 uM.
For data set [5] the target is unchanged. Particulars: 50 uM. This is another data set of the same source.
The target is the same in data set [6]. Particulars: 50 uM. This is another data set of the same source.
For another data set, the system named is MCF7. The data set can be described thus: Cytotoxicity against telomerase positive human MCF7 cells after 96 hrs by SRB assay. Particulars: MCF7, 96 h. The data set is classed as functional, cell-based. In general terms: In SRB staining, fixed cells bind dye roughly in proportion to their protein.
The test system of the next data set is PC-3. The data set can be described thus: Cytotoxicity against telomerase positive human PC3 cells after 96 hrs by SRB assay. The data set is classed as functional, cell-based. Particulars: PC-3, 96 h.
The nature of data set [7]: Cytotoxicity against telomerase negative human GM847 cells after 96 hrs by SRB assay. Particulars: GM847, 96 h. Format: functional, cell-based.
The test system of the next data set is SAOS-2. The data set can be described thus: Cytotoxicity against telomerase negative human Saos2 cells after 96 hrs by SRB assay. The data set is classed as functional, cell-based. Particulars: SAOS-2, 96 h.
Data set [8] in a line: Induction of ROS generation assessed as hydrogen peroxide production in PBS buffer at 20 uM in presence of 5 nM of DTT. The data set is classed as physicochemical. Particulars: in the assay text read “5 mM of DTT” for “5 nM of DTT”, TDE = time-dependent effect. In outline:
(§1)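 Compound at 20 µM incubated in PBS for set times under three conditions: no DTT, with 5 mM DTT, or with 5 mM DTT plus 30 U catalase. Hydrogen peroxide was measured with a commercial hydrogen peroxide kit. Two independent experiments; mean and standard deviation reported.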

Data set [9] can be described thus: Induction of ROS generation assessed as hydrogen peroxide production in PBS buffer at 20 uM in absence of DTT. The data set is classed as physicochemical. A digest of the protocol:
as §1

The nature of data set [10]: Induction of ROS generation assessed as hydrogen peroxide production in PBS buffer at 20 uM in presence of 5 nM of DTT in presence of 30U catalase. Format: physicochemical. Particulars: in the assay text read “5 mM of DTT” for “5 nM of DTT”. A digest of the protocol:
as §1

The target in data set [11] is T1, Telomerase reverse transcriptase. Particulars: MCF7, 3 uM.

Structures are written as SMILES. The source made the active and inactive calls. The rule behind the calls is not given here. Bounds are passed on as bounds.

T1 sequence (O14746 whole entry): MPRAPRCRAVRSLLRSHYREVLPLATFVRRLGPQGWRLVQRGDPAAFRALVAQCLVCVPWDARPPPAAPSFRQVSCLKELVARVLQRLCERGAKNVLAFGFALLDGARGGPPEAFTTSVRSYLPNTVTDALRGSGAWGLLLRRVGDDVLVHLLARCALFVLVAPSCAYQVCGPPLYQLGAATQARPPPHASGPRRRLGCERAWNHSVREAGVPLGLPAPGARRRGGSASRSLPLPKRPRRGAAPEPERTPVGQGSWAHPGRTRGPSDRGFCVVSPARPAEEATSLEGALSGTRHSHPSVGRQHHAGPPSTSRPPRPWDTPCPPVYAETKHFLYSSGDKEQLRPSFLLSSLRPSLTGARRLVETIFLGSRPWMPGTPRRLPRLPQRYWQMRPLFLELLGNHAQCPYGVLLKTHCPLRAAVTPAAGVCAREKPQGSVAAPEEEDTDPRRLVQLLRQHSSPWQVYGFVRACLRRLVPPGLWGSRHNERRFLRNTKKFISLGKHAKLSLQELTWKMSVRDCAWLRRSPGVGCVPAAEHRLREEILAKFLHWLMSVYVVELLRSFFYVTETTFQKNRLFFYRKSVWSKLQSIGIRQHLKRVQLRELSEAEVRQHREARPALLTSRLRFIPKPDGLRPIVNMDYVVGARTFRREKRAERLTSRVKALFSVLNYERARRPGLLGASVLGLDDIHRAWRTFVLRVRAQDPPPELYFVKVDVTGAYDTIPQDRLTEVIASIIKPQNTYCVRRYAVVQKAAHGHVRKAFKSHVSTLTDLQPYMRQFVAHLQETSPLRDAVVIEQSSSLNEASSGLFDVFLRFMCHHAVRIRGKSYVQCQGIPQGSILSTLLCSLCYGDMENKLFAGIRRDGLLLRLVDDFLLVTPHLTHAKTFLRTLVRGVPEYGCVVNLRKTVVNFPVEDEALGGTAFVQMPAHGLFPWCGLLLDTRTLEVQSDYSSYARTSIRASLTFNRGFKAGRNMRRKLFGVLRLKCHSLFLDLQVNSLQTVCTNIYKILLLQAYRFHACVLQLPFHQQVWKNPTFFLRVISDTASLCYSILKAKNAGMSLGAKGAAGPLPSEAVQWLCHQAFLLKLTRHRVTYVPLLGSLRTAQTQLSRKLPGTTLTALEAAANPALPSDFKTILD

Regarding `C[C@H]1COC2=C1C(=O)C(=O)c1c2ccc2c1CCCC2(C)C`, the inhibition – broadly, the share of the control response that was lost under treatment – in [1] came to 75%.

`Cc1cccc2c1ccc1c3occ(C)c3c(=O)oc21`: in data set [1], the inhibition came out at 25%.

For `Cc1coc2c1C(=O)C(=O)c1c-2ccc2c(C)cccc12`, the inhibition in data set [1] came out at 65%.

For `O=C1C(=O)c2ccccc2-c2ccccc21` [9,10-PHENANTHRENEQUINONE], the values for the IC50 in [2] and in data set [3] were 5 µM and 0.5 µM, respectively. Also, the inhibition in data set [4] was 35%; in data set [5] it was more than 95%. For the same compound, the inhibition result in data set [6] was “inactive”.

`Cc1coc2c1C(=O)C(=O)c1c-2ccc2c1CCCC2(C)C` [TANSHINONE IIA]: the inhibition in data set [1] was 75%; in data set [11] it was 50%. In addition, the results for the concentration for half-maximal inhibition (IC50) in data set [2] and in data set [3] were 5 µM and 0.5 µM, respectively. The EC50 (usually the midpoint of the concentration-response curve) with MCF7 is 0.9 µM; in the data set on PC-3, 1.2 µM; in data set [7], more than 20 µM; in the data set with SAOS-2, more than 20 µM. Further, the Activity result in data set [8] is on record as “tde”; in data set [9], “Not Active”; in [10], “Not Active”.
